Rows were chosen to be rich in hits. Some 2.8% of all compounds tested hit in one or more screens of this group.
NR3A LBD binder – modulators (binders) of human NR3A ligand-binding domain | NR3A LBD differential scanning fluorimetry, Tm shift; 0% = protein alone, 100% = glycine-bound protein | Tm shift relative to glycine control, % at 25 µM | 340,000 compounds, 2.5% hits;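 active = melting temperature shift of at least 10% of the positive control shift, at one fixed dose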
T cell HTS – T cell immune modulators affecting CD8 T cell-vesicle binding; 2C CD8+ T cell-vesicle binding, flow cytometry; stronger effect = lower value; response (vesicle binding), % at 7 µM; 330,000 compounds, 0.068% hits; AID 2052;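 active = response, share of CD8 T cells binding vesicles, and their 90th percentile fluorescence all below set limits, cut at about 80% in these data, passing the limit was not always enough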;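 note: values below 100% mean blocked vesicle binding to the CD8+ T cells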
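System: murine 2C transgenic CD8+ T lymphocytes; also added: QL9-loaded Drosophila micro-vesicles; times: binding 1.5 h at 37 °C; measured by: flow cytometry, PE anti-B7-1 (FL2) versus Alexa647 anti-CD8 (FL8), PFA-fixed; control set: Peptide-free naked vesicles (low) and QL9 vesicles with 0.7% DMSO vehicle (high)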
JMJD2C inh – blocks human GASC-1 demethylase activity | 330,000 compounds, 0.069% hits | inhibition, % at 2.35 µM | GST-JMJD2C(1-420) H3K9me3 demethylation, DELFIA europium | Q9H3R0;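 active = more than half of a compound's replicate wells show inhibition beyond 50%, single wells judged on their own value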;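 note: signal counts dimethyl H3K9 product captured on neutravidin plate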
Rtt109 HAT inh – C. albicans Rtt109 histone acetyltransferase inhibition; purified Rtt109/Vps75, ThioGlo CoA-SH fluorescence, 4 h; 330,000 compounds, 0.16% hits; inhibition, % at 34.9 µM; Q5AAJ8; AID 540336;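 active = inhibition of at least 50% in every replicate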
Target sequence (Q5AAJ8 whole entry, looked up): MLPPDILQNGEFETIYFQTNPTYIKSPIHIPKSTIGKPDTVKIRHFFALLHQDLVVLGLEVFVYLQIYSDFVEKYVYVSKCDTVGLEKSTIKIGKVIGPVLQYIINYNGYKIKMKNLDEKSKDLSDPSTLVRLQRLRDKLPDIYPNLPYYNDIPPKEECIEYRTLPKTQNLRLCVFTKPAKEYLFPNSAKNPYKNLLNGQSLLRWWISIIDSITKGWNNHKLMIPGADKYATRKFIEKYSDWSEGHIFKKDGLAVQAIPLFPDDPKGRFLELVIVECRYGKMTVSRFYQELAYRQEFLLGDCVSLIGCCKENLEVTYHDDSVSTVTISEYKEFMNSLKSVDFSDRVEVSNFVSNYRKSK
A number is an active result.

For CSCCC(NC(=O)c1cc(C)oc1C)C(=O)O (stereo not given) the results were NR3A LBD binder inactive, T cell HTS inactive and JMJD2C inh inactive.
Screening COC(=O)[C@]1(C)N[C@H](CN(C)S(=O)(=O)c2ccc(C)cc2)[C@@H]2C(=O)N(Cc3ccccc3)C(=O)[C@@H]21 returned NR3A LBD binder inactive, T cell HTS inactive, JMJD2C inh 62 and Rtt109 HAT inh inactive.
For O=C(Cc1cccs1)N[C@@H]1c2ccccc2CC[C@@H]1OCc1ccccc1 the results were NR3A LBD binder inactive and Rtt109 HAT inh inactive.
CC(=O)c1cccc(Nc2nc(-c3cccnc3)cs2)c1 was read as NR3A LBD binder inactive, T cell HTS inactive, JMJD2C inh inactive and Rtt109 HAT inh inactive.
Screening O=C(CSc1ccc(C(F)(F)F)cc1[N+](=O)[O-])Nc1ccc2ccccc2c1 returned NR3A LBD binder 35, T cell HTS inactive, JMJD2C inh inactive and Rtt109 HAT inh inactive.
`CCN(c1ccc(OC)cc1)S(=O)(=O)c1nnc(NC(=O)COc2ccccc2)s1` gave NR3A LBD binder inactive, T cell HTS inactive, JMJD2C inh inactive and Rtt109 HAT inh inactive.
Screening O=C1/C(=C\c2ccc(O)cc2)SC(=S)N1/N=C/c1ccc(O)cc1 returned NR3A LBD binder 19, T cell HTS inactive, JMJD2C inh inactive and Rtt109 HAT inh inactive.
O=C(N/N=C/c1cccc(OC(=O)c2ccccc2Cl)c1)c1cccnc1 was read as NR3A LBD binder inactive, T cell HTS 0.0, JMJD2C inh inactive and Rtt109 HAT inh inactive.
Cc1nc(C(=O)N2CCOCC2)sc1C1(C)CC(c2ccccc2)=NO1 (stereo not given) was read as NR3A LBD binder 14, T cell HTS inactive, JMJD2C inh inactive and Rtt109 HAT inh inactive.
Cc1ccc(NC(=O)CCCc2ccccc2)c([N+](=O)[O-])c1 was read as NR3A LBD binder inactive, T cell HTS inactive, JMJD2C inh inactive and Rtt109 HAT inh inactive.
`O=C(CCN1C(=O)/C(=C\c2ccccc2)SC1=S)NNC(=O)c1ccccc1O` gave NR3A LBD binder 12, T cell HTS inactive, JMJD2C inh inactive and Rtt109 HAT inh inactive.
For O=C(N/N=C/c1cccnc1)c1ccc([N+](=O)[O-])cc1 the results were NR3A LBD binder inactive, T cell HTS inactive, JMJD2C inh inactive and Rtt109 HAT inh inactive.
`CC(C)c1ccc(S(=O)(=O)N2CCC(C(=O)NCc3ccco3)CC2)cc1` gave NR3A LBD binder inactive and Rtt109 HAT inh inactive.
For O=C1CSc2ccc(C(=O)Nc3cccc(S(=O)(=O)Nc4ccc(Br)cc4)c3)cc2N1 the results were NR3A LBD binder 28, T cell HTS inactive, JMJD2C inh inactive and Rtt109 HAT inh inactive.
`Cc1ccc(S(=O)(=O)Nc2ccccc2C(=O)Nc2nc(-c3ccc(F)cc3)cs2)cc1` gave NR3A LBD binder 31, T cell HTS inactive, JMJD2C inh inactive and Rtt109 HAT inh inactive.
CCOC(=O)c1c(NC(=O)c2cc3n(n2)C(C(F)(F)F)CC(c2ccccc2)N3)sc(C)c1C (stereo not given) was read as NR3A LBD binder 18.0, T cell HTS inactive, JMJD2C inh inactive and Rtt109 HAT inh inactive.
Screening CC(C(=O)OCC(=O)Nc1ccc(S(N)(=O)=O)cc1)N1C(=O)c2ccccc2C1=O (stereo not given) returned NR3A LBD binder inactive, T cell HTS inactive, JMJD2C inh inactive and Rtt109 HAT inh inactive.
Screening Fc1ccc(-c2nc(-c3cnccn3)no2)c(Cl)c1 returned NR3A LBD binder inactive, T cell HTS inactive, JMJD2C inh inactive and Rtt109 HAT inh inactive.
O=C(NCc1ccc2c(c1)OCO2)c1ccc(CS(=O)Cc2cccc(Cl)c2)o1 (stereo not given) was read as NR3A LBD binder inactive, T cell HTS inactive, JMJD2C inh inactive and Rtt109 HAT inh 52.4.
Screening CCNC(=S)Nc1cccc(NC(=O)c2ccccc2O)c1 returned NR3A LBD binder 11.0, T cell HTS inactive, JMJD2C inh inactive and Rtt109 HAT inh inactive.
COc1ccc(NC(=O)C(c2ccc(OC)cc2)N(Cc2ccco2)C(=O)CC2NC(=O)NC2=O)cc1 (stereo not given) was read as NR3A LBD binder inactive, T cell HTS inactive, JMJD2C inh inactive and Rtt109 HAT inh inactive.
O=C(Nc1cccnc1)c1cccnc1Cl was read as NR3A LBD binder inactive, T cell HTS inactive, JMJD2C inh inactive and Rtt109 HAT inh inactive.
Screening O=[N+]([O-])c1ccc(N/N=C/c2ccc[nH]2)cc1 returned NR3A LBD binder 25, T cell HTS inactive, JMJD2C inh inactive and Rtt109 HAT inh inactive.
Screening CNC(=O)c1cc(NC(=O)N(CCC#N)CCN(C(=O)NC(Cc2ccccc2)C(=O)NC(CC(C)C)C(=O)NC)c2ccccc2)ccc1OC (stereo not given) returned NR3A LBD binder inactive and Rtt109 HAT inh inactive.
Screening O=C(N/N=C/c1ccc(OC(=O)c2ccco2)cc1)c1ccccn1 returned NR3A LBD binder 14.3, T cell HTS inactive, JMJD2C inh inactive and Rtt109 HAT inh inactive.
